Data taken from ChEMBL document CHEMBL3621182, “Adenosine analogs as inhibitors of tyrosyl-tRNA synthetase: Design, synthesis and antibacterial evaluation” (Bioorg Med Chem, 2015).
Converted amounts (≈) assume the structure as drawn.

Legend:
[1] = Inhibition of Staphylococcus aureus tyrosyl-tRNA synthetase expressed in Escherichia coli assessed as reduction in tRNA aminoacylation pre-incubated for 10 mins before addition of Escherichia coli MRE600 tRNA and L-tyrosine
In short: (§1)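 Tritiated tyrosine aminoacylation at 37°C. Mix (final): 100 mM Tris/Cl pH 7.9, 50 mM KCl, 16 mM MgCl2, 5 mM ATP, 3 mM DTT, 4 mg/ml E. coli MRE600 tRNA, 10 µM L-tyrosine including 0.3 µM L-[ring-3,5-3H]tyrosine. TyrRS (0.2 nM) preincubated 10 min at room temperature with a range of inhibitor concentrations. TCA precipitation onto filters, scintillation counting. Linear rates, under 50% tRNA acylation; IC50 at half activity.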

[2] = tested on: Escherichia coli; experiment: Antimicrobial activity against Escherichia coli ATCC 8739 by MTT assay; type: functional
In short: (§2)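 Broth microdilution in LB medium with MTT read-out. Compound stock 1000 µg/ml in DMSO, diluted serially with sterile medium (50% v/v DMSO in PBS). Inoculum about 10^5 cfu/mL, incubated at 37°C. Then 3 mg/mL MTT in PBS added, 4-5 h at room temperature. Dye extracted with 10% SDS containing 5% isopropanol and HCl for 8-10 h. Absorbance at 570 nm gives MIC50.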

[3] = tested on: Staphylococcus aureus; experiment: Antimicrobial activity against Staphylococcus aureus ATCC 6538 by MTT assay; type: functional; in short: as §2
[4] = tested on: Pseudomonas aeruginosa; experiment: Antimicrobial activity against Pseudomonas aeruginosa ATCC 9027 by MTT assay; type: functional; in short: as §2
[5] = Inhibition of Staphylococcus aureus tyrosyl-tRNA synthetase; in short: as §1

SMILES | IC50 [1] | MIC50 [2] | MIC50 [3] | MIC50 [4] | IC50 [5]
Nc1ncnc2c1ncn2[C@@H]1O[C@H](COC(=O)Cc2ccc(Cl)c(Cl)c2)[C@@H](O)[C@H]1O | 97 µM | 19.4 µg/mL (≈ 42.7 µM) | 48.5 µg/mL (≈ 107 µM) | 21.4 µg/mL (≈ 47.1 µM) | –
Nc1ncnc2c1ncn2[C@@H]1O[C@H](COC(=O)Cc2ccccc2Cl)[C@@H](O)[C@H]1O | 47 µM | 7.4 µg/mL (≈ 17.6 µM) | > 100 µg/mL | 26.7 µg/mL (≈ 63.6 µM) | –
Cc1ccc(CC(=O)OC[C@H]2O[C@@H](n3cnc4c(N)ncnc43)[C@@H]3OC(C)(C)O[C@@H]32)cc1 | 17 µM | 27 µg/mL (≈ 61.4 µM) | > 100 µg/mL | 14.1 µg/mL (≈ 32.1 µM) | –
O=C(O)c1cn(C2CC2)c2cc(N3CCNCC3)c(F)cc2c1=O [CIPROFLOXACIN] | – | 0.67 µg/mL (≈ 2.02 µM) | – | 0.1 µg/mL (≈ 0.302 µM) | –
CC1(C)O[C@@H]2[C@H](O1)[C@@H](COC(=O)Cc1ccc(O)cc1)O[C@H]2n1cnc2c(N)ncnc21 | 19 µM | 44.6 µg/mL (≈ 101 µM) | > 100 µg/mL | 17.4 µg/mL (≈ 39.4 µM) | –
COc1ccc(CC(=O)OC[C@H]2O[C@@H](n3cnc4c(N)ncnc43)[C@H](O)[C@@H]2O)cc1OC | > 100 µM | 16.5 µg/mL (≈ 37 µM) | > 100 µg/mL | 10.2 µg/mL (≈ 22.9 µM) | –
Nc1ncnc2c1ncn2[C@@H]1O[C@H](COC(=O)Cc2cccc(Br)c2)[C@@H](O)[C@H]1O | 3.3 µM | 38.1 µg/mL (≈ 82.1 µM) | > 100 µg/mL | 27.4 µg/mL (≈ 59 µM) | –
Nc1ncnc2c1ncn2[C@@H]1O[C@H](COC(=O)Cc2ccccc2F)[C@@H](O)[C@H]1O | 40 µM | 23.6 µg/mL (≈ 58.5 µM) | 51.4 µg/mL (≈ 127 µM) | 35.8 µg/mL (≈ 88.8 µM) | –
Nc1ncnc2c1ncn2[C@@H]1O[C@H](COC(=O)c2cccc(Cl)c2)[C@@H](O)[C@H]1O | 28 µM | 11.3 µg/mL (≈ 27.8 µM) | 9.4 µg/mL (≈ 23.2 µM) | 8.7 µg/mL (≈ 21.4 µM) | –
Nc1ncnc2c1ncn2[C@@H]1O[C@H](COC(=O)Cc2ccccc2O)[C@@H](O)[C@H]1O | 44 µM | 15.9 µg/mL (≈ 39.6 µM) | 37.8 µg/mL (≈ 94.2 µM) | 26 µg/mL (≈ 64.8 µM) | –
CCCCCCCCCC(=O)OC[C@H]1O[C@@H](n2cnc3c(N)ncnc32)[C@H](O)[C@@H]1O | > 100 µM | > 100 µg/mL | > 100 µg/mL | > 100 µg/mL | –
Nc1ncnc2c1ncn2[C@@H]1O[C@H](COC(=O)c2ccc(F)cc2)[C@@H](O)[C@H]1O | 51 µM | 24.8 µg/mL (≈ 63.7 µM) | > 100 µg/mL | 11.2 µg/mL (≈ 28.8 µM) | –
Cc1ccc(CC(=O)OC[C@H]2O[C@@H](n3cnc4c(N)ncnc43)[C@H](O)[C@@H]2O)cc1 | 15 µM | 16.4 µg/mL (≈ 41.1 µM) | 47.4 µg/mL (≈ 119 µM) | 11.8 µg/mL (≈ 29.5 µM) | –
CC1(C)S[C@@H]2[C@H](NC(=O)Cc3ccccc3)C(=O)N2[C@H]1C(=O)O [PENICILLIN G SODIUM] | – | – | 0.54 µg/mL | – | –
CC1(C)O[C@@H]2[C@H](O1)[C@@H](COC(=O)Cc1cccc(Br)c1)O[C@H]2n1cnc2c(N)ncnc21 | 3.7 µM | 40.6 µg/mL (≈ 80.5 µM) | 38.3 µg/mL (≈ 75.9 µM) | 18.8 µg/mL (≈ 37.3 µM) | –
CC1(C)O[C@@H]2[C@H](O1)[C@@H](COC(=O)Cc1cccc(F)c1)O[C@H]2n1cnc2c(N)ncnc21 | 1.1 µM | 60.3 µg/mL (≈ 136 µM) | > 100 µg/mL | 12.9 µg/mL (≈ 29.1 µM) | –
N[C@@H](Cc1ccc(O)cc1)C(=O)N[C@H](C(=O)O)[C@H]1[C@H](O)[C@]2(O)CO[C@@H]([C@@H]2O)N1O | – | – | – | – | < 0.001 µM
Nc1ncnc2c1ncn2[C@@H]1O[C@H](COC(=O)c2cccc(F)c2)[C@@H](O)[C@H]1O | 11 µM | 5.3 µg/mL (≈ 13.6 µM) | 20.4 µg/mL (≈ 52.4 µM) | 3.5 µg/mL (≈ 8.99 µM) | –
CC1(C)O[C@@H]2[C@H](O1)[C@@H](COC(=O)Cc1ccccc1Cl)O[C@H]2n1cnc2c(N)ncnc21 | 47 µM | 29 µg/mL (≈ 63.1 µM) | > 100 µg/mL | 28 µg/mL (≈ 60.9 µM) | –
CC(=O)OC[C@H]1O[C@@H](n2cnc3c(N)ncnc32)[C@H](O)[C@@H]1O | – | 77.6 µg/mL (≈ 251 µM) | > 100 µg/mL | 58.2 µg/mL (≈ 188 µM) | –
CC1(C)O[C@@H]2[C@H](O1)[C@@H](COC(=O)Cc1ccc(Br)cc1)O[C@H]2n1cnc2c(N)ncnc21 | 5.6 µM | > 100 µg/mL | > 100 µg/mL | 21.2 µg/mL (≈ 42 µM) | –

SMILES | IC50 [1] | MIC50 [2] | MIC50 [3] | MIC50 [4] | IC50 [5]
Nc1ncnc2c1ncn2[C@@H]1O[C@H](COC(=O)Cc2cccc(Cl)c2)[C@@H](O)[C@H]1O | 6 µM | 20.2 µg/mL (≈ 48.1 µM) | 49.2 µg/mL (≈ 117 µM) | 35.1 µg/mL (≈ 83.6 µM) | –
Nc1ncnc2c1ncn2[C@@H]1O[C@H](COC(=O)Cc2cccc(O)c2)[C@@H](O)[C@H]1O | 9.3 µM | 37 µg/mL (≈ 92.2 µM) | > 100 µg/mL | 27.3 µg/mL (≈ 68 µM) | –
CC1(C)O[C@@H]2[C@H](O1)[C@@H](COC(=O)Cc1ccc(Cl)c(Cl)c1)O[C@H]2n1cnc2c(N)ncnc21 | > 100 µM | 34 µg/mL (≈ 68.8 µM) | 40.2 µg/mL (≈ 81.3 µM) | 19.3 µg/mL (≈ 39 µM) | –
Nc1ncnc2c1ncn2[C@@H]1O[C@H](COC(=O)Cc2ccc(Cl)cc2)[C@@H](O)[C@H]1O | 8.1 µM | 7.7 µg/mL (≈ 18.3 µM) | 13.8 µg/mL (≈ 32.9 µM) | 19.9 µg/mL (≈ 47.4 µM) | –
Nc1ncnc2c1ncn2[C@@H]1O[C@H](COC(=O)Cc2ccc(F)cc2)[C@@H](O)[C@H]1O | 7.7 µM | > 100 µg/mL | > 100 µg/mL | 26.1 µg/mL (≈ 64.7 µM) | –
CC1(C)O[C@@H]2[C@H](O1)[C@@H](COC(=O)Cc1cccc(Cl)c1)O[C@H]2n1cnc2c(N)ncnc21 | 6.3 µM | 27.8 µg/mL (≈ 60.4 µM) | 44.9 µg/mL (≈ 97.6 µM) | 22 µg/mL (≈ 47.8 µM) | –
CC1(C)O[C@@H]2[C@H](O1)[C@@H](COC(=O)Cc1cccc(O)c1)O[C@H]2n1cnc2c(N)ncnc21 | 9.6 µM | 18.9 µg/mL (≈ 42.8 µM) | > 100 µg/mL | 25.9 µg/mL (≈ 58.7 µM) | –
CC1(C)O[C@@H]2[C@H](O1)[C@@H](COC(=O)Cc1ccccc1O)O[C@H]2n1cnc2c(N)ncnc21 | 55 µM | 37.2 µg/mL (≈ 84.3 µM) | > 100 µg/mL | 23 µg/mL (≈ 52.1 µM) | –
CC1(C)O[C@@H]2[C@H](O1)[C@@H](COC(=O)Cc1ccccc1F)O[C@H]2n1cnc2c(N)ncnc21 | 44 µM | 25.7 µg/mL (≈ 58 µM) | > 100 µg/mL | 25.5 µg/mL (≈ 57.5 µM) | –
COc1ccc(CC(=O)OC[C@H]2O[C@@H](n3cnc4c(N)ncnc43)[C@@H]3OC(C)(C)O[C@@H]32)cc1OC | > 100 µM | 47.3 µg/mL (≈ 97.4 µM) | > 100 µg/mL | 30.1 µg/mL (≈ 62 µM) | –
Nc1ncnc2c1ncn2[C@@H]1O[C@H](COC(=O)c2ccc(Br)cc2)[C@@H](O)[C@H]1O | 62 µM | 10.1 µg/mL (≈ 22.4 µM) | > 100 µg/mL | 22.7 µg/mL (≈ 50.4 µM) | –
Nc1ncnc2c1ncn2[C@@H]1O[C@H](COC(=O)Cc2cccc(F)c2)[C@@H](O)[C@H]1O | 0.8 µM | 1.3 µg/mL (≈ 3.22 µM) | 9.2 µg/mL (≈ 22.8 µM) | 0.08 µg/mL (≈ 0.198 µM) | –
CC1(C)O[C@@H]2[C@H](O1)[C@@H](COC(=O)Cc1ccc(F)cc1)O[C@H]2n1cnc2c(N)ncnc21 | 7.1 µM | 76.2 µg/mL (≈ 172 µM) | > 100 µg/mL | 24.8 µg/mL (≈ 55.9 µM) | –
CCCCCCCC(=O)OC[C@H]1O[C@@H](n2cnc3c(N)ncnc32)[C@H](O)[C@@H]1O | 93 µM | > 100 µg/mL | > 100 µg/mL | > 100 µg/mL | –
Nc1ncnc2c1ncn2[C@@H]1O[C@H](COC(=O)Cc2ccc(O)cc2)[C@@H](O)[C@H]1O | 23 µM | 9.8 µg/mL (≈ 24.4 µM) | 44.3 µg/mL (≈ 110 µM) | 25.9 µg/mL (≈ 64.5 µM) | –
Nc1ncnc2c1ncn2[C@@H]1O[C@H](COC(=O)c2ccc(Cl)cc2)[C@@H](O)[C@H]1O | 43 µM | 28.1 µg/mL (≈ 69.2 µM) | > 100 µg/mL | 19.3 µg/mL (≈ 47.6 µM) | –
CCCC(=O)OC[C@H]1O[C@@H](n2cnc3c(N)ncnc32)[C@H](O)[C@@H]1O | 65 µM | > 100 µg/mL | > 100 µg/mL | 87.3 µg/mL (≈ 259 µM) | –
Nc1ncnc2c1ncn2[C@@H]1O[C@H](COC(=O)c2ccccc2)[C@@H](O)[C@H]1O | 39 µM | 33.7 µg/mL (≈ 90.7 µM) | 67.4 µg/mL (≈ 181 µM) | 21.9 µg/mL (≈ 59 µM) | –
Nc1ncnc2c1ncn2[C@@H]1O[C@H](COC(=O)Cc2ccc(Br)cc2)[C@@H](O)[C@H]1O | 5.2 µM | 88.9 µg/mL (≈ 191 µM) | 42.2 µg/mL (≈ 90.9 µM) | 19.3 µg/mL (≈ 41.6 µM) | –
CC1(C)O[C@@H]2[C@H](O1)[C@@H](COC(=O)Cc1ccc(Cl)cc1)O[C@H]2n1cnc2c(N)ncnc21 | 8.4 µM | 15.2 µg/mL (≈ 33.1 µM) | 7.2 µg/mL (≈ 15.7 µM) | 30.6 µg/mL (≈ 66.5 µM) | –
CCCCCC(=O)OC[C@H]1O[C@@H](n2cnc3c(N)ncnc32)[C@H](O)[C@@H]1O | 77 µM | > 100 µg/mL | > 100 µg/mL | > 100 µg/mL | –
